The record followed here is ChEMBL document CHEMBL4825663 (J Med Chem, 2021).

Series [1] in a line: Drug distribution in BALB/c mouse liver at 20 mg/kg, po measured upto 24 hrs in presence of 10 mg/kg encequidar by LC-MS/MS analysis. The format is ADME, organism-based. Conditions: in vivo; call rule not given here.
A short description of series [2]: Drug distribution in Sprague-Dawley rat liver at 20 mg/kg, po measured upto 168 hrs in presence of 10 mg/kg encequidar by LC-MS/MS analysis. The format is ADME, organism-based. Conditions: in vivo.
Series [3] in a line: Drug accumulation in Sprague-Dawley rat plasma at 20 mg/kg, po administered once per week for 4 weeks in presence of 10 mg/kg encequidar by LC-MS/MS analysis. The format is ADME, organism-based. The conditions noted are these: in vivo, 672 h.
Series [4] can be described thus: Toxicity in athymic nude mouse xenografted with human MDA-MB-231 cells assessed as reduction in body weight at 30 mg/kg, po administered every other day for 4 doses in presence of 12 mg/kg encequidar and monitored for 70 to 82 days. The series is classed as organism-based. More on the design: scale not given: the % may be the effect or the level left. Conditions: in vivo, time 70-82 day. The method, boiled down: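 Female athymic NCr-nu mice (n = 10/group) bearing subcutaneous MDA-MB-231 xenografts were treated from day 8. […] Individual body weights were monitored for 82 days after implantation.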

Series [5] is described as follows: Ratio of drug concentration in BALB/c mouse kidney to plasma at 20 mg/kg, po measured upto 24 hrs in presence of 10 mg/kg encequidar by LC-MS/MS analysis. The series is classed as ADME, organism-based.
A short description of series [6]: Toxicity in athymic nude mouse xenografted with human NCI-H460 cells assessed as mortality at 18 to 24 mg/kg, iv administered every other day for 4 doses monitored for 48 days. Conditions: in vivo, 1152 h, dose 18-24 mg/kg, time 48 day. The series is classed as organism-based. Put shortly:
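Female athymic NCr-nu mice carried subcutaneous NCI-H460 human lung tumor xenografts. Paclitaxel was given IV at 18 or 24 mg/kg every other day for four doses. Animals were followed for 48 days after tumor implantation, with individual body weights and mortality recorded alongside tumor weights.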

Series [7] can be described thus: AUClast in Sprague-Dawley rat at 20 mg/kg, po measured upto 24 hrs by LC-MS/MS analysis. The series is classed as ADME, organism-based. Set-up: route oral, dose 20 mg/kg, time <=24. The conditions noted are these: in vivo.
For the next series, the system named is HT-29. Kind of series: Antitumor activity against human HT-29 cells xenografted in athymic nude mouse assessed as reduction in tumor growth at 40 mg/kg, po in presence of 20 mg/kg encequidar. The format is functional. More on the design: scale not given: the % may be the effect or the level left.
The next series deals with MDA-MB-231. Kind of series: Antitumor activity against human MDA-MB-231 cells xenografted in athymic nude mouse assessed as reduction in median number of days for tumor to reach two tumor mass doubling at 20 mg/kg, po administered every other day for 4 doses in presence of 8 mg/kg encequidar and monitored for 70 to 82 days (reference value: 13.1 day). The format is functional. Conditions: time 70-82 day.

In another series the test system is NCI-H460. As to the kind of experiment: Antitumor activity against human NCI-H460 cells xenografted in athymic nude mouse assessed as median tumor growth delay at 50 mg/kg, po administered every other day for 4 doses in presence of 20 mg/kg encequidar and monitored for 48 days. The series is classed as functional. The conditions noted are these: time 48 day. The method, boiled down: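 Female athymic NCr-nu mice bearing subcutaneous NCI-H460 human lung tumor xenografts. Paclitaxel (30, 40 or 50 mg/kg) and the P-gp inhibitor (12, 16 or 20 mg/kg; ratio 2.5:1) given together as one oral gavage solution every other day for four doses. IV paclitaxel (18 and 24 mg/kg) on the same schedule for comparison. Tumor weights and body weights followed for 48 days after implantation. Read-out: median tumor growth delay.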

Series [8] in a line: Toxicity in Beagle dog assessed as increase in total leukocyte and eosinophil counts at >= 100 mg/kg, po and measured after 13 weeks. The series is classed as organism-based, Canis lupus familiaris. The conditions noted are these: in vivo, 2184 h.
The target of another series is Cytochrome P450 3A4 (Homo sapiens, UniProt P08684). Kind of series: Drug metabolism assessed as human CYP3A4-mediated metabolism. The series is classed as ADME. Conditions: recombinant enzyme.
Sequence of Cytochrome P450 3A4 (P08684 whole entry): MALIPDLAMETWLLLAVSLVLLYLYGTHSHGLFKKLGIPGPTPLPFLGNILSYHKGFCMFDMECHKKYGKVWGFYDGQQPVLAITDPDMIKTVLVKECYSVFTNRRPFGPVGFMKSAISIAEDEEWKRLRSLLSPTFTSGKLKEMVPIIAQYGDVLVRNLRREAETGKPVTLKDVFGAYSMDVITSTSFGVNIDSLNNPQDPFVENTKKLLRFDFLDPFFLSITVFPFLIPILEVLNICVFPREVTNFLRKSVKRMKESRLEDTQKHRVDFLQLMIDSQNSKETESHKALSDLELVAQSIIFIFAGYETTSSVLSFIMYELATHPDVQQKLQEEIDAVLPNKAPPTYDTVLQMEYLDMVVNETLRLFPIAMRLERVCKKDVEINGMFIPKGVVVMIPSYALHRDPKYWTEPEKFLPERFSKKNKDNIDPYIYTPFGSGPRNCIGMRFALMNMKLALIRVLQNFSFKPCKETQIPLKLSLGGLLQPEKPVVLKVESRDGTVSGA
Another series concerns the target T1, Cytochrome P450 1A2 (Homo sapiens, UniProt P05177).
T1 sequence (P05177 whole entry): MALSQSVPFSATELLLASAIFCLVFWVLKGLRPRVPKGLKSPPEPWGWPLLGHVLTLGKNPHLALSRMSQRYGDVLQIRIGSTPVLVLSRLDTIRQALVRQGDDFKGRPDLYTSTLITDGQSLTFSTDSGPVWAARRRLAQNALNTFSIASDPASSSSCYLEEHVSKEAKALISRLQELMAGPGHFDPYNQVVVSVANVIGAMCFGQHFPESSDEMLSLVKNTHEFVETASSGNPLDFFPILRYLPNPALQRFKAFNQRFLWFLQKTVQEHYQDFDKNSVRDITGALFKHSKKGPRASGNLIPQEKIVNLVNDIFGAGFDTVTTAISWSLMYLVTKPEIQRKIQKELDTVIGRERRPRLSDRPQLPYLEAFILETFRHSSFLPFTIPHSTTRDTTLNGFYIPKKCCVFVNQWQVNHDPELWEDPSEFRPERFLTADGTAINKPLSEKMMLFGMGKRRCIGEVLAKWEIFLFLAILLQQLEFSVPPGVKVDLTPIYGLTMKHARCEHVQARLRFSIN
Kind of series: Drug metabolism assessed as human CYP1A2-mediated metabolism. The format is ADME. Conditions: recombinant enzyme.

A short description of series [9]: Toxicity in Sprague-Dawley rat assessed as histiocytosis in lymph nodes at 10 to 50 mg/kg, po and measured after 4 to 13 weeks. The series is classed as organism-based, Lymph node. Conditions: in vivo, dose lower 10 mg/kg, time lower 4 weeks, dose upper 50 mg/kg, time upper 13 weeks.
Series [10] in a line: Oral bioavailability in Sprague-Dawley rat at 10 mg/kg measured upto 48 hrs by LC-MS/MS analysis. The series is classed as ADME, organism-based. The conditions noted are these: in vivo. The method, boiled down:
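Plasma pharmacokinetics in male Sprague-Dawley rats and male Beagle dogs (n = 3 per species), each given a single dose by IV at 3 mg/kg and by PO at 10 mg/kg. Cmax, Tmax, T1/2 and AUClast were derived for each route. F (%) was calculated from the PO and IV AUClast.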

Series [11] addresses T2, Multidrug and toxin extrusion protein 1 (Homo sapiens, UniProt Q96FL8).
T2 sequence (Q96FL8 whole entry): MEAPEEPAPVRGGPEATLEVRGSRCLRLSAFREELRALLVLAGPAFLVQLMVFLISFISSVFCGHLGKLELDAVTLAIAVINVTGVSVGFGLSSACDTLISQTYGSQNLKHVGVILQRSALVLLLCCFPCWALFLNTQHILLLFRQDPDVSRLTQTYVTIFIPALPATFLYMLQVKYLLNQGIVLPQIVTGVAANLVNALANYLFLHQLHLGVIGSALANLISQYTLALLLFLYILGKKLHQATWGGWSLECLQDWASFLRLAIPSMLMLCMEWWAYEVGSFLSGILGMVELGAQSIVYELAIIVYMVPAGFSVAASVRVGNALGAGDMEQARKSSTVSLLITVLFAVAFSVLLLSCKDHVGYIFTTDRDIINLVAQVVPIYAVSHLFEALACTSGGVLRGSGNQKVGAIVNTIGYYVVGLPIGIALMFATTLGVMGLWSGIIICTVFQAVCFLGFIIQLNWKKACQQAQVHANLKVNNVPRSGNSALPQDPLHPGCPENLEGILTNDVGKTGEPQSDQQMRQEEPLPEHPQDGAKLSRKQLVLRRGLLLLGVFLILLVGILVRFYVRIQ
As to the kind of experiment: Inhibition of human MATE1 assessed as reduction in intracellular probe substrate accumulation upto 100 uM by microplate scintillation counter analysis relative to control. The series is classed as cell-based. The method, boiled down: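 Cellular uptake-inhibition assays used Chinese hamster ovary, HEK293 or MDCKII cells stably expressing the respective human SLC transporter, run alongside the corresponding control cells. Inhibitor was tested at concentrations up to 100 μM.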

Take `CC(=O)O[C@H]1C(=O)[C@@]2(C)[C@H]([C@H](OC(=O)c3ccccc3)[C@]3(O)C[C@H](OC(=O)[C@H](O)[C@@H](NC(=O)c4ccccc4)c4ccccc4)C(C)=C1C3(C)C)[C@]1(OC(C)=O)CO[C@@H]1C[C@@H]2O` [PACLITAXEL]: the Drug uptake entry in series [1] is recorded as “Active”; in series [2] it was “Active”; in [3], “Not Active”. In addition, the Activity in [4] is listed as 5%; in series [6] it was “Non-Toxic”; with HT-29 it was 94%. Moreover, the Kp at 24 h in series [5] was greater than 1. The same molecule had an AUC(0-t) at 24 h in [7] of 308 ng·h/mL. For the same molecule, the results for the Time with MDA-MB-231 and in the series on NCI-H460 were 15.1 days and 12.7 days, respectively.

Take `COc1cc2c(cc1OC)CN(CCc1ccc(-n3nnc(-c4cc(OC)c(OC)cc4NC(=O)c4cc(=O)c5ccccc5o4)n3)cc1)CC2`: the Activity entry in series [8] and in series [9] was “Toxic” in each case. For the same molecule, the Drug metabolism entry was “Metabolite_Detected” on Cytochrome P450 3A4 and “Metabolite_Notdetected” on Cytochrome P450 1A2. The same molecule gave a bioavailability in series [10] of 6.25%. Further, the “inhibition (INH)” value in series [11] is reported as less than 50%.
